Converted amounts (≈) assume the structure as drawn.
Key:
[1] = target: Fatty acid synthase (Homo sapiens, UniProt P49327); test: Inhibition of human FAS assessed as synthesis of long chain fatty acids from malonyl CoA after 60 mins by fluorescence assay
In short: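 FAS enzyme prepared from HeLa cells, in enzyme buffer (20 mM K phosphate, 1 mM EDTA, 1 mM DTT, 5% glycerol, pH 7.4). It was preincubated 60 min at 37 °C with compound (0.1% DMSO), 326 µM NADPH and 60 µM acetyl CoA in 100 mM K phosphate, 1 mM EDTA, 1 mM DTT, pH 7.0. The reaction was started with 200 µM malonyl CoA. NADPH consumption was read at 340 nm over 10 min, and the slope (Vmax) was taken.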

[2] = target: Histamine H1 receptor (Homo sapiens) (UniProt P35367); test: Binding affinity to human histamine H1 receptor at 10 uM by radioligand binding assay
[3] = target: Prostaglandin E2 receptor EP4 subtype (Homo sapiens) (UniProt P35408); test: Binding affinity to human EP4 receptor at 10 uM by radioligand binding assay
[4] = Permeability across human Caco2 cells; type: ADME, cell-based; conditions: Caco-2, read-out: permeability
[5] = target: Pyroglutamylated RF-amide peptide receptor (Homo sapiens) (UniProt Q96P65); test: Binding affinity to human GPR103 receptor at 10 uM by radioligand binding assay
[6] = Oral bioavailability in Han/Wistar rat at 4 mg/kg; type: ADME, organism-based; conditions: in vivo
In short: (§1)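 Male Han/Wistar rats were dosed orally. Compound levels were measured in plasma, and in brain and CSF at 2 h.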

[7] = organism: Rattus norvegicus; test: Binding affinity to rat rolipram binding site at 10 uM by radioligand binding assay
[8] = test system: Liver microsomes; test: Metabolic stability in rat liver microsomes; type: ADME, Microsome
[9] = Clearance in iv dosed Han/Wistar rat; type: ADME, organism-based; conditions: in vivo
In short: (§2)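 Male Han/Wistar rats were dosed intravenously.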

[10] = test system: U937 (Homo sapiens); test: Cytotoxicity against human U937 cells up to 30 uM by LDH release assay
[11] = target: Muscarinic acetylcholine receptor M3 (Homo sapiens) (UniProt P20309); test: Binding affinity to human muscarinic M3 receptor at 10 uM by radioligand binding assay
[12] = Cmax in Han/Wistar rat at 4 mg/kg, po; type: ADME, organism-based; design: dose 4 mg/kg, route oral; conditions: in vivo; in short: as §1
[13] = target: Alpha-1B adrenergic receptor (Rattus norvegicus) (UniProt P15823); test: Binding affinity to rat adrenergic Alpha-1B receptor at 10 uM by radioligand binding assay
[14] = target: Beta-2 adrenergic receptor (Homo sapiens) (UniProt P07550); test: Binding affinity to human adrenergic beta2 receptor at 10 uM by radioligand binding assay
[15] = target: Adenosine receptor A1 (Homo sapiens) (UniProt P30542); test: Binding affinity to human adenosine A1 receptor at 10 uM by radioligand binding assay
[16] = target: Alpha-1A adrenergic receptor (Rattus norvegicus) (UniProt P43140); test: Binding affinity to rat adrenergic alpha1A receptor at 10 uM by radioligand binding assay
Sequence of Alpha-1A adrenergic receptor (Rattus norvegicus) (P43140 whole entry): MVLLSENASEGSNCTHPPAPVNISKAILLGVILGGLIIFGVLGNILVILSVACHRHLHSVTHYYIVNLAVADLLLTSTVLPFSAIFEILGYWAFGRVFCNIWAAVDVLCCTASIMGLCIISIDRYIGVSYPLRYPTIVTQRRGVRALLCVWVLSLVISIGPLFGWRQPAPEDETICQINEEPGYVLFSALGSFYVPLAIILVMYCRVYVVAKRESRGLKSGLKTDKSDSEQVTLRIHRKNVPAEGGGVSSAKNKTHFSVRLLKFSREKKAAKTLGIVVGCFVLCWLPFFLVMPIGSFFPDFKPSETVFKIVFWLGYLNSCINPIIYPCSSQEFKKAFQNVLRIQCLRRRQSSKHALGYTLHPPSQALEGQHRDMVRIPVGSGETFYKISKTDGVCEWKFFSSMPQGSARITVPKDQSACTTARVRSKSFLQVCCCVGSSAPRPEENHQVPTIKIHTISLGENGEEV

[17] = organism: Mus musculus; test: Binding affinity to mouse phorbol ester receptor at 10 uM by radioligand binding assay
[18] = Aqueous solubility of compound at pH 7.4; type: physicochemical; conditions: buffer
[19] = target: Muscarinic acetylcholine receptor M2 (Homo sapiens) (UniProt P08172); test: Binding affinity to human muscarinic M2 receptor at 10 uM by radioligand binding assay
[20] = target: D(2) dopamine receptor (Homo sapiens) (UniProt P14416); test: Binding affinity to human dopamine D2short receptor at 10 uM by radioligand binding assay
Sequence of D(2) dopamine receptor (Homo sapiens) (P14416 whole entry): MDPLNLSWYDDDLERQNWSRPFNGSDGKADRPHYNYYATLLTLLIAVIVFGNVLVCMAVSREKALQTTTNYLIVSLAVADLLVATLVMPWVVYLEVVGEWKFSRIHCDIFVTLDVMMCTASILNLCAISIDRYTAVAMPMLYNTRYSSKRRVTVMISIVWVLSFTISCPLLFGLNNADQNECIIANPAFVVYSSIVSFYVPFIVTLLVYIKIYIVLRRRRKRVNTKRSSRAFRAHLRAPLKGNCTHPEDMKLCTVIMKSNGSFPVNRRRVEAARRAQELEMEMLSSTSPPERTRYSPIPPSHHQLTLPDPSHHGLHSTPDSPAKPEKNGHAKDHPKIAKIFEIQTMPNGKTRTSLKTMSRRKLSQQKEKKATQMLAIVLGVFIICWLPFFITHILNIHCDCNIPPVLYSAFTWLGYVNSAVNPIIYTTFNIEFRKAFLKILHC

[21] = target: hERG (KCNH2) (Homo sapiens, UniProt Q12809); test: Binding affinity to human ERG at 10 uM by radioligand binding assay
[22] = target: Cytochrome P450 3A4 (Homo sapiens, UniProt P08684); test: Inhibition of human CYP3A4; type: ADME
[23] = organism: Rattus norvegicus; test: Liver blood flow rat; type: ADME, organism-based
[24] = target: Cytochrome P450 2C19 (Homo sapiens, UniProt P33261); test: Inhibition of human CYP2C19; type: ADME
[25] = organism: Rattus norvegicus; test: Binding affinity to rat ATP-sensitive potassium channel at 10 uM by radioligand binding assay
[26] = Volume of distribution at steady state in iv dosed Han/Wistar rat; type: ADME, organism-based; conditions: in vivo, read-out: Vdss; in short: as §2
[27] = target: Sodium-dependent noradrenaline transporter (Homo sapiens) (UniProt P23975); test: Binding affinity to human NET at 10 uM by radioligand binding assay
[28] = target: Cytochrome P450 2D6 (Homo sapiens, UniProt P10635); test: Inhibition of human CYP2D6; type: ADME
[29] = target: Adenosine receptor A2a (Homo sapiens) (UniProt P29274); test: Binding affinity to human adenosine A2A receptor at 10 uM by radioligand binding assay
[30] = Tmax in Han/Wistar rat at 4 mg/kg, po; type: ADME, organism-based; design: dose 4 mg/kg, route oral; conditions: in vivo; in short: as §1
[31] = target: Alpha-2A adrenergic receptor (Homo sapiens) (UniProt P08913); test: Binding affinity to human adrenergic alpha2A receptor at 10 uM by radioligand binding assay
[32] = target: D(1A) dopamine receptor (Homo sapiens) (UniProt P21728); test: Binding affinity to human dopamine D1 receptor at 10 uM by radioligand binding assay
[33] = test system: Liver microsomes; test: Metabolic stability in human liver microsomes; type: ADME, Microsome
[34] = organism: Rattus norvegicus; test: Binding affinity to rat agonist site of GABA-A receptor at 10 uM by radioligand binding assay
[35] = Half life in Han/Wistar rat at 4 mg/kg, po; type: ADME, organism-based; design: dose 4 mg/kg, route oral; conditions: in vivo; in short: as §1
[36] = organism: Rattus norvegicus; test: Binding affinity to rat sodium channel site 2 at 10 uM by radioligand binding assay
[37] = target: Sigma non-opioid intracellular receptor 1 (Homo sapiens) (UniProt Q99720); test: Binding affinity to human sigma 1 receptor at 10 uM by radioligand binding assay
[38] = organism: Rattus norvegicus; test: Binding affinity to rat dihydropyridine binding site of calcium channel L-type at 10 uM by radioligand binding assay
[39] = organism: Rattus norvegicus; test: Binding affinity to rat central imidazoline I2 receptor at 10 uM by radioligand binding assay
[40] = target: Fatty acid synthase (Mus musculus, UniProt P19096); test: Inhibition of FAS in mouse N42 cells assessed as [14C]-acetate incorporation after 4 hrs by scintillation counting; type: cell-based
In short: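 Immortalized clonal neuronal mouse hypothalamic N-42 cells were exposed to compound for 60 min at 37 °C, then to 14C-acetate (10^6 dpm) for 4 h at 37 °C. Lipids were extracted with chloroform/methanol and the lower phase was evaporated. Incorporated radioactivity was measured by scintillation counting.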

[41] = target: Cytochrome P450 1A2 (Homo sapiens, UniProt P05177); test: Inhibition of human CYP1A2; type: ADME
Sequence of Cytochrome P450 1A2 (P05177 whole entry): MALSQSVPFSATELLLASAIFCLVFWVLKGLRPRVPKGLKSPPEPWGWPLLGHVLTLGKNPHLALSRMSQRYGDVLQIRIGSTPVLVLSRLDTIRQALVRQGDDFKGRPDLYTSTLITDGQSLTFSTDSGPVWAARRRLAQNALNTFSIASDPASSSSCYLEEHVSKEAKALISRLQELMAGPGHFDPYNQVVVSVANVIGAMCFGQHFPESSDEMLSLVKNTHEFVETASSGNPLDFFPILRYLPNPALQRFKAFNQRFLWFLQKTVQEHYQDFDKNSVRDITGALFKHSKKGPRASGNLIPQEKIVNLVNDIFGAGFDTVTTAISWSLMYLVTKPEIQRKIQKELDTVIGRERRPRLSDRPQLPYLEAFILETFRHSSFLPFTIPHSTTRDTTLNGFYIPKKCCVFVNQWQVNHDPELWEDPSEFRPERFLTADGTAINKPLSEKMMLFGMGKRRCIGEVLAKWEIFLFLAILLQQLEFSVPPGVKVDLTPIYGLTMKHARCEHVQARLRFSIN

[42] = organism: Rattus norvegicus; test: Binding affinity to rat GABA-A receptor at 10 uM by radioligand binding assay
[43] = Plasma protein binding in rat; type: ADME, cell-free; conditions: read-out: PPB (converted)
[44] = target: Cytochrome P450 2C9 (Homo sapiens, UniProt P11712); test: Inhibition of human CYP2C9; type: ADME
Sequence of Cytochrome P450 2C9 (P11712 whole entry): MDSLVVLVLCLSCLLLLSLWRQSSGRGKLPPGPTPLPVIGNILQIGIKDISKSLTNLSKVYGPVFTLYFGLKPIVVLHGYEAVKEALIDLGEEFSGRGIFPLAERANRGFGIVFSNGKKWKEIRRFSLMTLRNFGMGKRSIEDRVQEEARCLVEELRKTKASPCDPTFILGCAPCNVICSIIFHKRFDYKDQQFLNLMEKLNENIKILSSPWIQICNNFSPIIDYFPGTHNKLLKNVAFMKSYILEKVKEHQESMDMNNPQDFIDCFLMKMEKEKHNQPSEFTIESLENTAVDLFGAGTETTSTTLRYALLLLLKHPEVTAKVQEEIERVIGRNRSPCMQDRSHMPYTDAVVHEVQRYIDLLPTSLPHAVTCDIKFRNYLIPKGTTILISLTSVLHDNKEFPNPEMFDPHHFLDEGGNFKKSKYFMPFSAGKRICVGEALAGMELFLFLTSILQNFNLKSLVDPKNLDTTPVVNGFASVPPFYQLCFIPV

[45] = target: Glutamate NMDA receptor (Rattus norvegicus) (UniProt P35439+Q00959+Q00960+Q00961+Q62645+Q8VHN2+Q9R1M7); test: Binding affinity to rat NMDA receptor at 10 uM by radioligand binding assay; type: protein-complex assay
[46] = AUC (0 to infinity) in Han/Wistar rat at 4 mg/kg, po; type: ADME, organism-based; design: time infinity, dose 4 mg/kg, route oral; conditions: plasma; in short: as §1
[47] = target: Acetylcholine receptor subunit alpha (Homo sapiens) (UniProt P02708); test: Binding affinity to human bungrotoxin binding site of nicotinic acetylcholine receptor alpha1 at 10 uM by radioligand binding assay
Sequence of Acetylcholine receptor subunit alpha (Homo sapiens) (P02708 whole entry): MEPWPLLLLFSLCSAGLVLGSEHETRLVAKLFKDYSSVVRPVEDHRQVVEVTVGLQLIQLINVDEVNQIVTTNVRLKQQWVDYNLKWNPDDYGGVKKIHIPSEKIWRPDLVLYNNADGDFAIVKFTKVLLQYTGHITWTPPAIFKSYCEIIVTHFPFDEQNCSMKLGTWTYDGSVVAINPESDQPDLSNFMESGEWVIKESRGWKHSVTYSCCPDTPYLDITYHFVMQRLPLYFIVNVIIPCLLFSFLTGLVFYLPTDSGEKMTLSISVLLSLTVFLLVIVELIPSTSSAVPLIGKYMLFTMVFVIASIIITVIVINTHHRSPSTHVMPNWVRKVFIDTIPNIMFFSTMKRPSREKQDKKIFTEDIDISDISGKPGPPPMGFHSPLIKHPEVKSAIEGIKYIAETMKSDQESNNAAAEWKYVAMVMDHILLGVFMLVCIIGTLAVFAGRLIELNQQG

[48] = Drug level in Han/Wistar rat cerebrospinal fluid at 4 mg/kg, po after 2 hrs; type: ADME, organism-based; design: dose 4 mg/kg, route oral; conditions: read-out: Drug uptake; in short: as §1
[49] = target: Mu-type opioid receptor (Homo sapiens) (UniProt P35372); test: Binding affinity to human MOP receptor at 10 uM by radioligand binding assay
[50] = target: Beta-1 adrenergic receptor (Homo sapiens) (UniProt P08588); test: Binding affinity to human beta1 adrenergic receptor at 10 uM by radioligand binding assay
[51] = Drug level in Han/Wistar rat brain at 4 mg/kg, po after 2 hrs; type: ADME, organism-based; design: dose 4 mg/kg, route oral; conditions: read-out: Drug uptake; in short: as §1
[52] = organism: Rattus norvegicus; test: Binding affinity to rat sigma 2 receptor at 10 uM by radioligand binding assay
[53] = organism: Homo sapiens; test: Liver blood flow human; type: ADME, organism-based

Sequence of Fatty acid synthase (Homo sapiens, UniProt P49327) (P49327 whole entry): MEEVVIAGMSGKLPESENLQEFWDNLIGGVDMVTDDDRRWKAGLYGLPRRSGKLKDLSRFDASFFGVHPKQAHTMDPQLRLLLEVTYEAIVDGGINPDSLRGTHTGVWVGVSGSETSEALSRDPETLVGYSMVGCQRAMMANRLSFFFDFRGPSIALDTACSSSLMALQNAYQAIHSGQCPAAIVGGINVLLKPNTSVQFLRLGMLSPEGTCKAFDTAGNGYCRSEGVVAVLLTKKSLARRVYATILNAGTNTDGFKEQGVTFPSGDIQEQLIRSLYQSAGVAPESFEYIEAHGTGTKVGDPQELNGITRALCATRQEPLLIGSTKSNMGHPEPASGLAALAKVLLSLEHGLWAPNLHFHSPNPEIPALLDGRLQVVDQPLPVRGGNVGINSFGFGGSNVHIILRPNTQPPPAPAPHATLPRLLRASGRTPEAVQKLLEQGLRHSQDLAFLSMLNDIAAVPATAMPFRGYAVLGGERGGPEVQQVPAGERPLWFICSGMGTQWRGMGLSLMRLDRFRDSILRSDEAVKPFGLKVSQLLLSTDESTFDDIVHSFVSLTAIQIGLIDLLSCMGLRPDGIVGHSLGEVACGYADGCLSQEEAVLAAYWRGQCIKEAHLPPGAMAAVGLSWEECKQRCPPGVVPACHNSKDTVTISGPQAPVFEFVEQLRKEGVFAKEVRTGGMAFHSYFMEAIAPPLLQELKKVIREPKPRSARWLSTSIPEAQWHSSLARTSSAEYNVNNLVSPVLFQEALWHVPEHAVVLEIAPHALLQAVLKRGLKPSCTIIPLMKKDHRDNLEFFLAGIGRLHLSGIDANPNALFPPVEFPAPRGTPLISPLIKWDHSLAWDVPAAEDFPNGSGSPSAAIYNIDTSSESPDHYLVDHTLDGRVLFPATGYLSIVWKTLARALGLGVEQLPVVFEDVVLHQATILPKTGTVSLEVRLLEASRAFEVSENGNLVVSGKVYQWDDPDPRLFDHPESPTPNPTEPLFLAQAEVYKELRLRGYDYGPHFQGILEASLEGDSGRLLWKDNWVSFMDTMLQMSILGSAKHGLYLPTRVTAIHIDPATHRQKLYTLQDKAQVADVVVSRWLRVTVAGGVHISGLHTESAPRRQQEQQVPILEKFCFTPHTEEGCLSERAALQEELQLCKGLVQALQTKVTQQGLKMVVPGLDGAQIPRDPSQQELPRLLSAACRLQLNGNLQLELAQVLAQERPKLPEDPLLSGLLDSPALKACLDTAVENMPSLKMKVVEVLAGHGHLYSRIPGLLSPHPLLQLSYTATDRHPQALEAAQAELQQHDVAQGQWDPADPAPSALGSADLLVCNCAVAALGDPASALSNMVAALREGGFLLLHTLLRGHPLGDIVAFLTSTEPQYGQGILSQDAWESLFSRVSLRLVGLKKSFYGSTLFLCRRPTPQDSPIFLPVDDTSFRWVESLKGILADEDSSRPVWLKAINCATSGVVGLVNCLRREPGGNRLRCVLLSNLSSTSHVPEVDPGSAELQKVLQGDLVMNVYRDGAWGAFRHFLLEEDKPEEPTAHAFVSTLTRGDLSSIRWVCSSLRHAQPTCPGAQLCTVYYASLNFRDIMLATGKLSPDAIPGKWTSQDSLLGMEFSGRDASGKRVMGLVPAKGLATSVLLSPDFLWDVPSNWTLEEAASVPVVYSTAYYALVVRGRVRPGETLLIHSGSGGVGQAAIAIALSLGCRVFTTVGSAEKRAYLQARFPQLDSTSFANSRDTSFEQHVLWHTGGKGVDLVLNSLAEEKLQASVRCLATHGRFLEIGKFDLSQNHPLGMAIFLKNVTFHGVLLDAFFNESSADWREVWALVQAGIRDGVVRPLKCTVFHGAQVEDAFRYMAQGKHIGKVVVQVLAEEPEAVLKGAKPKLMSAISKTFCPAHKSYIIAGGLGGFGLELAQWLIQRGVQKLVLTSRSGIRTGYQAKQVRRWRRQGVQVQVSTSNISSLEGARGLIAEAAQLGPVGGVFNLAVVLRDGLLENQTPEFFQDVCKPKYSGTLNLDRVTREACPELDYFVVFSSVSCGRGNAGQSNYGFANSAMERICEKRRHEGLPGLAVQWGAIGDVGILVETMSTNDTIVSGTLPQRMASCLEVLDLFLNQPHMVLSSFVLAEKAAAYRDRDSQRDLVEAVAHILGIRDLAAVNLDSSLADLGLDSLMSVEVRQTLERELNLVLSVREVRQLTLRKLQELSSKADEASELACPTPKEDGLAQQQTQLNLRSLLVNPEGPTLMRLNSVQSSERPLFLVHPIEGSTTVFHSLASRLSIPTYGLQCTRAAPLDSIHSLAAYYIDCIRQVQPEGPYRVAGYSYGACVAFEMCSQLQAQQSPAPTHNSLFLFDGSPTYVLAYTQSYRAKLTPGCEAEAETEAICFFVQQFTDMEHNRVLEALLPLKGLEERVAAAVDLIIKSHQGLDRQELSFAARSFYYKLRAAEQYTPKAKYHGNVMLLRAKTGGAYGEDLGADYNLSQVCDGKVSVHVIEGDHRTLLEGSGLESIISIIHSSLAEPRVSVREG

CCC(=O)N[C@H]1CC[C@@H](C(=O)N(C)c2ccc(-c3nc4ccccc4n3C)cc2)C1
IC50 [1]: 310 nM

CC(=O)N[C@@H]1CC[C@H](C(=O)N(C)c2ccc(-c3ccccc3)cc2)C1
IC50 [1]: > 10000 nM

CCNC(=O)N[C@H]1CC[C@@H](C(=O)N(C)c2ccc(-c3nc4ccccc4o3)cc2)C1
IC50 [1]: 530 nM

CN(C)CCCCCC(=O)N[C@H]1CC[C@@H](C(=O)N(C)c2ccc(-c3ccccc3)cc2)C1
IC50 [1]: 2000 nM

CC(=O)N[C@H]1CC[C@@H](C(=O)N(C)c2ccc(-c3nc4ccccc4[nH]3)cc2)C1
IC50 [1]: 1300 nM

CN(C)CCCCCC(=O)N[C@H]1CC[C@@H](C(=O)N(C)c2ccc(-c3nc4ccccc4o3)cc2)C1
IC50 [1]: 580 nM

CCNC(=O)N[C@H]1CC[C@@H](C(=O)N(C)c2ccc(-c3nc4ccccc4[nH]3)cc2)C1
IC50 [1]: 400 nM

COCC(=O)N[C@H]1CC[C@@H](C(=O)N(C)c2ccc(-c3nc4ccccc4o3)cc2)C1
IC50 [1]: 910 nM

CN(C)CCCCCC(=O)N[C@H]1CC[C@@H](C(=O)N(C)c2ccc(-c3nc4ccccc4[nH]3)cc2)C1
IC50 [1]: 700 nM

CN(C)C(=O)N[C@H]1CC[C@@H](C(=O)N(C)c2ccc(-c3nc4ccccc4o3)cc2)C1
IC50 [1]: 280 nM

CCCC(=O)N[C@H]1CC[C@@H](C(=O)N(C)c2ccc(-c3nc4ccccc4o3)cc2)C1
IC50 [1]: 420 nM

CCC(=O)N[C@H]1CC[C@@H](C(=O)N(C)c2ccc(-c3nc4ccccc4o3)cc2)C1 [BI 99179]
inhibition [2]: 13%
inhibition [3]: 9%
Papp [4]: 94 ×10⁻⁶ cm/s
inhibition [5]: -1%
bioavailability [6]: 46%
inhibition [7]: 17%
Stability [8]: Stable
clearance [9]: 8.2 mL/min/kg
Activity [10]: Non-toxic
inhibition [11]: -6%
Cmax [12]: 2110 nM
inhibition [13]: 4%
inhibition [14]: 0%
inhibition [15]: -7%
inhibition [16]: 17%
inhibition [17]: 6%
solubility [18]: 5 µg/mL (≈ 12.8 µM)
inhibition [19]: 10%
inhibition [20]: 5%
inhibition at 10 µM [21]: -5%
IC50 [22]: > 10000 nM
IC50 [1]: 79 nM
QH [23]: < 27%
IC50 [24]: > 10000 nM
inhibition [25]: 12%
Vd [26]: 1.6 L/kg
inhibition [27]: 9%
IC50 [28]: > 10000 nM
inhibition [29]: 10%
Tmax [30]: 0.5 h
inhibition [31]: 2%
inhibition [32]: 7%
Stability [33]: Stable
inhibition [34]: 4%
half-life [35]: 3 h
inhibition [36]: 1%
inhibition [37]: -2%
inhibition [38]: 7%
inhibition [39]: 19%
IC50 [40]: 600 nM
IC50 [41]: > 10000 nM
inhibition [42]: 8%
fraction unbound [43]: 0.024
IC50 [44]: > 10000 nM
inhibition [45]: -1%
AUC(0-inf) [46]: 9.35 µM·h
inhibition [47]: 9%
concentration at 2 h [48]: 50 nM
inhibition [49]: 0%
inhibition [50]: 4%
concentration at 2 h [51]: 1300 nM
inhibition [52]: 13%
QH [53]: < 26%

CCC(=O)N[C@@H]1CC[C@H](C(=O)N(C)c2ccc(-c3nc4ccccc4o3)cc2)C1 [BI 99990]
IC50 [1]: > 3000 nM

CCNC(=O)N[C@H]1CC[C@@H](C(=O)N(C)c2ccc(-c3nc4ccccc4n3C)cc2)C1
IC50 [1]: 1400 nM

CCC(=O)N[C@H]1CC[C@@H](C(=O)N(C)c2ccc(-c3nc4ccccc4[nH]3)cc2)C1
IC50 [1]: 190 nM

CCNC(=O)N[C@H]1CC[C@@H](C(=O)N(C)c2ccc(-c3ccccc3)cc2)C1
IC50 [1]: 1500 nM

CC(C)C(=O)N[C@H]1CC[C@@H](C(=O)N(C)c2ccc(-c3nc4ccccc4[nH]3)cc2)C1
IC50 [1]: 1500 nM

CC(C)C(=O)N[C@H]1CC[C@@H](C(=O)N(C)c2ccc(-c3ccccc3)cc2)C1
IC50 [1]: 420 nM

CCC(=O)N[C@H]1CC[C@@H](C(=O)N(C)c2ccc(-c3cn4ccccc4n3)cc2)C1
IC50 [1]: 290 nM

CN(C)CCCCCC(=O)N[C@H]1CC[C@@H](C(=O)N(C)c2ccc(-c3nc4ccccc4n3C)cc2)C1
IC50 [1]: 2400 nM

C/C=C/C/C=C/CCC(=O)[C@H]1O[C@H]1C(N)=O [CERULENIN]
IC50 [1]: 5800 nM

CN(C(=O)[C@@H]1CC[C@H](NC(=O)C(F)F)C1)c1ccc(-c2nc3ccccc3o2)cc1
IC50 [1]: 270 nM

CC(=O)N[C@H]1CC[C@@H](C(=O)N(C)c2ccc(-c3ccccc3)cc2)C1
IC50 [1]: 480 nM

CCC(=O)N[C@H]1CC[C@@H](C(=O)N(C)c2ccc(-c3ccccc3)cc2)C1
IC50 [1]: 300 nM

CC(=O)N[C@H]1CC[C@@H](C(=O)N(C)c2ccc(-c3nc4ccccc4o3)cc2)C1
IC50 [1]: 200 nM

— ChEMBL document CHEMBL1833814 (Bioorg Med Chem Lett, 2011)
